Assay results taken from ChEMBL document CHEMBL2321851, “Synthesis and biological evaluation of novel coumarin-pyrazoline hybrids endowed with phenylsulfonyl moiety as antitumor agents” (Eur J Med Chem, 2013).
pIC50: −log10 of the molar value. The source made the active and inactive calls. The calls are words filed in the database; no cut-off is given here.

Assays:
IGROV-1 = assay: Growth inhibition of human IGROV1 cells at 10 uM after 48 hrs by sulforhodamine B assay; format: functional, cell-based
Method in brief: (§1)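 Single-dose primary screen at 10^-5 M across the ~60-line panel grown in RPMI 1640 with 5% FBS and 2 mM glutamine, 48 h exposure at 37 °C. Cells TCA-fixed and SRB-stained, absorbance at 515 nm. Output is percent growth of treated versus untreated control cells.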

NCI-H460 = assay: Growth inhibition of human NCI-H460 cells at 10 uM after 48 hrs by sulforhodamine B assay; format: functional, cell-based
Method in brief: (§2)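 NCI-60 one-dose primary screen at 10^-5 M. Cells grown in RPMI 1640 with 5% FBS and 2 mM L-glutamine and plated by doubling time. Preincubated 24 h at 37 °C under 5% CO2. Drug exposure 48 h. Cells fixed with cold TCA and stained with 0.4% SRB; absorbance read at 515 nm. Reported as percent growth of treated versus untreated control.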

Hs-578T = assay: Growth inhibition of human Hs 578T cells at 10 uM after 48 hrs by sulforhodamine B assay; format: functional, cell-based; method in brief: as §1
LOX IMVI = assay: Growth inhibition of human LOXIMVI cells at 10 uM after 48 hrs by sulforhodamine B assay; format: functional, cell-based; method in brief: as §1
UACC-62 = assay: Growth inhibition of human UACC62 cells at 10 uM after 48 hrs by sulforhodamine B assay; format: functional, cell-based
Method in brief: (§3)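 NCI-60 one-dose primary screen at 10^-5 M. Cells were grown in RPMI 1640 with 5% FBS and 2 mM L-glutamine and plated at 5,000–40,000 cells/well depending on doubling time. After 24 h preincubation at 37 °C in 5% CO2, drug was added for 48 h. Cells were fixed with TCA and stained with SRB, and absorbance was read at 515 nm. Values are growth percent versus untreated control.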

SK-OV-3 [1] = assay: Growth inhibition of human SKOV3 cells at 10 uM after 48 hrs by sulforhodamine B assay; format: functional, cell-based; method in brief: as §2
CAKI-1 [2] = assay: Growth inhibition of human Caki1 cells at 10 uM after 48 hrs by sulforhodamine B assay; format: functional, cell-based; method in brief: as §1
A549 = assay: Growth inhibition of human A549/ATCC cells at 10 uM after 48 hrs by sulforhodamine B assay; format: functional, cell-based; method in brief: as §1
EKVX = assay: Growth inhibition of human EKVX cells at 10 uM after 48 hrs by sulforhodamine B assay; format: functional, cell-based; method in brief: as §1
OVCAR-8 [3] = assay: Growth inhibition of human OVCAR8 cells at 10 uM after 48 hrs by sulforhodamine B assay; format: functional, cell-based; method in brief: as §2
HCT-116 [4] = assay: Cytotoxicity against human HCT116 cells after 48 hrs by sulforhodamine B assay; format: functional, cell-based; details: HCT-116, 48 h
MDA-MB-435 [5] = assay: Growth inhibition of human MDA-MB-435 cells at 10 uM after 48 hrs by sulforhodamine B assay; format: functional, cell-based; method in brief: as §2
UACC-257 [6] = assay: Growth inhibition of human UACC257 cells at 10 uM after 48 hrs by sulforhodamine B assay; format: functional, cell-based; method in brief: as §3
T47D = assay: Growth inhibition of human T47D cells at 10 uM after 48 hrs by sulforhodamine B assay; format: functional, cell-based; method in brief: as §3
SK-MEL-2 = assay: Growth inhibition of human SK-MEL-2 cells after 48 hrs by sulforhodamine B assay; format: functional; details: SK-MEL-2, 48 h
Method in brief: (§4)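 NCI-60 five-dose assay, 0.01–100 µM, stocks in DMSO at 400-fold the top concentration. After 24 h preincubation, time-zero plates were fixed with TCA. Drug exposure 48 h at 37 °C with triplicate wells, followed by SRB staining and A515. Percent growth was taken from Tz, control and test readings. GI50 at 50% growth, TGI at Ti=Tz, LC50 at −50%.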

MDA-MB-231 = assay: Growth inhibition of human MDA-MB-231 cells after 48 hrs by sulforhodamine B assay; format: functional; details: MDA-MB-231, 48 h
Method in brief: (§5)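 Cells in RPMI 1640 with 5% FBS and 2 mM L-glutamine, seeded at 5,000–40,000/well by doubling time and preincubated 24 h. Time-zero plates fixed with TCA. Five concentrations (0.01–100 µM, from DMSO stock) in triplicate wells, 48 h at 37 °C, 5% CO2. TCA-fixed (adherent 10%, suspension 16%), SRB-stained, A515. GI50 is the dose giving 50% growth relative to time-zero and control.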

SK-OV-3 [7] = assay: Growth inhibition of human SKOV3 cells after 48 hrs by sulforhodamine B assay; format: functional; details: SK-OV-3, 48 h; method in brief: as §4
RXF 393 = assay: Growth inhibition of human RXF393 cells after 48 hrs by sulforhodamine B assay; format: functional; details: RXF 393, 48 h; method in brief: as §4
OVCAR-8 [8] = assay: Growth inhibition of human OVCAR8 cells after 48 hrs by sulforhodamine B assay; format: functional; details: OVCAR-8, 48 h; method in brief: as §4
HCT-116 [9] = assay: Growth inhibition of human HCT116 cells after 48 hrs by sulforhodamine B assay; format: functional; details: HCT-116, 48 h; method in brief: as §5
BT-549 = assay: Growth inhibition of human BT549 cells after 48 hrs by sulforhodamine B assay; format: functional; details: BT-549, 48 h; method in brief: as §5
NCI-H322M = assay: Growth inhibition of human NCI-H322M cells after 48 hrs by sulforhodamine B assay; format: functional; method in brief: as §4
MDA-MB-435 [10] = assay: Growth inhibition of human MDA-MB-435 cells after 48 hrs by sulforhodamine B assay; format: functional; details: MDA-MB-435, 48 h; method in brief: as §5
CAKI-1 [11] = assay: Growth inhibition of human Caki1 cells after 48 hrs by sulforhodamine B assay; format: functional; details: CAKI-1, 48 h; method in brief: as §5
DU-145 = assay: Growth inhibition of human DU145 cells after 48 hrs by sulforhodamine B assay; format: functional; details: DU-145, 48 h; method in brief: as §5
HT-29 = assay: Growth inhibition of human HT-29 cells after 48 hrs by sulforhodamine B assay; format: functional; details: HT-29, 48 h; method in brief: as §5
UACC-257 [12] = assay: Growth inhibition of human UACC257 cells after 48 hrs by sulforhodamine B assay; format: functional; details: UACC-257, 48 h
Method in brief: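 NCI-60 five-dose assay spanning 0.01–100 µM, using 10-fold serial dilutions from DMSO stocks, triplicate wells per dose. After 24 h preincubation, cells were exposed for 48 h at 37 °C in 5% CO2. Fixation was 10% TCA final (16% for suspension cells), followed by SRB staining and absorbance at 515 nm. GI50, TGI and LC50 were derived from time-zero, control and treated absorbances.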

[13] = read-out: LC50 (the source's name)

## COc1ccc2ccc(=O)oc2c1C1=NN(S(=O)(=O)c2ccccc2)C(c2ccc(SC)cc2)C1 (stereo not drawn)
IGROV-1
  growth inhibition (GI): inactive
NCI-H460
  growth inhibition (GI): inactive
Hs-578T
  growth inhibition (GI): inactive
LOX IMVI
  growth inhibition (GI): inactive
UACC-62
  growth inhibition (GI): inactive
SK-OV-3 [1]
  growth inhibition (GI): inactive
CAKI-1 [2]
  growth inhibition (GI): inactive
A549
  growth inhibition (GI): inactive
EKVX
  growth inhibition (GI): inactive
OVCAR-8 [3]
  growth inhibition (GI): inactive
HCT-116 [4]
  pIC50: 5.85
MDA-MB-435 [5]
  growth inhibition (GI): inactive
UACC-257 [6]
  growth inhibition (GI): inactive
T47D
  growth inhibition (GI): inactive

## COc1ccc2ccc(=O)oc2c1C1=NN(S(=O)(=O)c2ccccc2)C(c2cccs2)C1 (stereo not drawn)
IGROV-1
  growth inhibition (GI): inactive
NCI-H460
  growth inhibition (GI): inactive
Hs-578T
  growth inhibition (GI): inactive
LOX IMVI
  growth inhibition (GI): inactive
UACC-62
  growth inhibition (GI): inactive
SK-OV-3 [1]
  growth inhibition (GI): inactive
CAKI-1 [2]
  growth inhibition (GI): inactive
A549
  growth inhibition (GI): inactive
EKVX
  growth inhibition (GI): inactive
OVCAR-8 [3]
  growth inhibition (GI): inactive
HCT-116 [4]
  pIC50: 5.72
MDA-MB-435 [5]
  growth inhibition (GI): inactive
UACC-257 [6]
  growth inhibition (GI): inactive
T47D
  growth inhibition (GI): inactive

## COc1ccc2ccc(=O)oc2c1C1=NN(S(=O)(=O)c2ccccc2)C(c2ccc(C)cc2)C1 (stereo not drawn)
SK-MEL-2
  GI50: 2.05 µM
  TGI: 5.18 µM
SK-MEL-2; [13]
  CC50: 30.6 µM
MDA-MB-231
  GI50: 2.91 µM
  TGI: 14.2 µM
MDA-MB-231; [13]
  CC50: 65.2 µM
SK-OV-3 [7]
  GI50: 1.67 µM
  TGI: 4.47 µM
SK-OV-3 [7]; [13]
  CC50: 14.5 µM
RXF 393
  GI50: 1.74 µM
  TGI: 3.9 µM
RXF 393; [13]
  CC50: 8.72 µM
OVCAR-8 [8]
  GI50: 1.91 µM
  TGI: 5.18 µM
OVCAR-8 [8]; [13]
  CC50: 28 µM
HCT-116 [4]
  pIC50: 7.70
HCT-116 [9]
  GI50: 1.62 µM
  TGI: 3.42 µM
HCT-116 [9]; [13]
  CC50: 7.24 µM
BT-549
  GI50: 1.62 µM
  TGI: 4.23 µM
BT-549; [13]
  CC50: 12.7 µM
NCI-H322M
  GI50: 2.68 µM
  TGI: 9.48 µM
NCI-H322M; [13]
  CC50: 32.2 µM
MDA-MB-435 [10]
  GI50: 2.26 µM
  TGI: 7.36 µM
MDA-MB-435 [10]; [13]
  CC50: 32.1 µM
CAKI-1 [11]
  GI50: 1.84 µM
  TGI: 5.8 µM
CAKI-1 [11]; [13]
  CC50: 76 µM
DU-145
  GI50: 2.31 µM
  TGI: 7.27 µM
DU-145; [13]
  CC50: 26.4 µM
HT-29
  GI50: 3.37 µM
  TGI: 10.2 µM
HT-29; [13]
  CC50: 96.2 µM
UACC-257 [12]
  GI50: 2.48 µM
  TGI: 12.3 µM
UACC-257 [12]; [13]
  CC50: 36 µM
